{"source": "ChEMBL document CHEMBL1949555", "about": "“Piperazine-2,3-dicarboxylic acid derivatives as dual antagonists of NMDA and GluK1-containing kainate receptors” (J Med Chem, 2012)", "key": {"Rattus norvegicus [1]": {"tested_on": "Rattus norvegicus", "experiment": "Antinociceptive activity in Wistar rat at 30 mg/kg, ip", "type": "functional, organism-based", "set-up": "dose 30 mg/kg", "in_short": "(§1)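 Male Wistar rats (~250 g) with partial saphenous nerve ligation injury, tested on day 7 after injury and also before injury. Drug at 30 mg/kg or vehicle is given i.p. (n=5/group), with testing starting 15 min later. Mechanical threshold is taken from von Frey stimulus:response curves on both hindpaws (5 applications per hair). Thermal latency to radiant heat is the mean of 3 trials per hindpaw. Analysis by two-way ANOVA.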"}, "[2]": {"target": "Ionotropic glutamate receptor NMDA 1/2D (Rattus norvegicus, UniProt P35439+Q62645)", "experiment": "Antagonist activity rat recombinant GluN1/GluN2D receptor expressed in Xenopus laevis oocytes assessed as inhibition of glutamate-induced response by two-electrode voltage-clamp electrophysiology assay", "type": "functional, cell-based, Oocyte", "conditions": "read-out: Ki(app)"}, "Rattus norvegicus [3]": {"organism": "Rattus norvegicus", "experiment": "Selectivity ratio of IC50 for rat GluK3 receptor to IC50 for rat GluK1 receptor", "in_short": "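IC50 ratio from whole-cell patch clamp on HEK293 cells stably expressing homomeric GluK1 or GluK3, voltage clamped at −70 mV, 20°C. Glutamate is applied fast through a theta tube. Antagonist is applied about 2 min or until the response is stable, at five concentrations per cell, giving a dose-response curve for each cell.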"}, "Rattus norvegicus [4]": {"organism": "Rattus norvegicus", "experiment": "Antagonist activity at AMPA receptor in CA3 region of rat hippocampus assessed as change in AMPA-mediated field excitatory postsynaptic potential at 100 uM", "type": "functional, tissue-based", "in_short": "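Field EPSPs recorded from transverse rat hippocampal slices (400 μm), CA3 mossy fiber synapses. Compound 100 μM perfused 30 min. fEPSPs averaged every 2 min; slope between 20 and 80% of maximum measured and expressed as % of control slope. Mean ± s.e.m., n=4.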"}, "[5]": {"target": "Glutamate receptor ionotropic, kainate 1 (Homo sapiens, UniProt P39086)", "sequence (P39086 whole entry)": "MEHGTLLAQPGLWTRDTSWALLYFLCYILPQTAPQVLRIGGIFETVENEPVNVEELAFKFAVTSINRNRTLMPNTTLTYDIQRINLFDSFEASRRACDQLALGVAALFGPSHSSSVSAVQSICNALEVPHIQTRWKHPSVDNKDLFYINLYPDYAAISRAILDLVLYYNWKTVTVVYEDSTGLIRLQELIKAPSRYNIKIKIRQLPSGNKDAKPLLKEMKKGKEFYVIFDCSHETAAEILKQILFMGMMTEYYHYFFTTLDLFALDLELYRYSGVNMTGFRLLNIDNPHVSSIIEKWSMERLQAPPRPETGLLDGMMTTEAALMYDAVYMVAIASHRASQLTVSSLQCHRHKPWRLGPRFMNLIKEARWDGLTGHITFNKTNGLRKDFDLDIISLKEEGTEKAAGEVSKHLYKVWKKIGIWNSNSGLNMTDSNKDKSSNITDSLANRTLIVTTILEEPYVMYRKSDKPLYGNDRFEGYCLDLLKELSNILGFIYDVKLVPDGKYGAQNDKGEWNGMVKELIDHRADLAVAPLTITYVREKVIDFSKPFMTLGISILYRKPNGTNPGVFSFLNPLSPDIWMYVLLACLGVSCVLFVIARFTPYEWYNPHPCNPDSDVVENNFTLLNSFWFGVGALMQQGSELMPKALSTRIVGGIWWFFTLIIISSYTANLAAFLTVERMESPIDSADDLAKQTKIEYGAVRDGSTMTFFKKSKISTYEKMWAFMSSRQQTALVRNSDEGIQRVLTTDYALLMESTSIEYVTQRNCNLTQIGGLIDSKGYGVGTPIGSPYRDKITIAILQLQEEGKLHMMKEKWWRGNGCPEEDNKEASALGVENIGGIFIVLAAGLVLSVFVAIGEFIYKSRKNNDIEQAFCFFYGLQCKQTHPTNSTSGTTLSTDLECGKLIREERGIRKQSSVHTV", "experiment": "Antagonist activity at human recombinant GluK1 receptor expressed in human HEK293 cells assessed as inhibition of glutamate-stimulated calcium influx by fluorescence assay", "type": "functional, cell-based", "in_short": "(§2)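 HEK293 lines stably expressing homomeric human GluK1(Q) or GluK2(Q), passaged no more than 20 times. Ca2+ influx is read as fluorescence, with concanavalin A present. Test compound is added in a first run, then L-glutamate plus antagonist in a second run (final glutamate 30 μM for GluK1, 10 μM for GluK2). IC50 values are converted to KB. Means ± s.e.m.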"}, "Rattus norvegicus [6]": {"tested_on": "Rattus norvegicus", "experiment": "Antinociceptive activity in Wistar rat nerve injury model assessed as increased thermal withdrawal latency at 30 mg/kg, ip", "type": "functional, organism-based", "set-up": "dose 30 mg/kg", "in_short": "as §1"}, "HEK293 [7]": {"tested_on": "HEK293", "experiment": "Displacement of [3H]-Kainate from […] rat GluK3 A660S mutant transfected in human HEK293 cells at 1 mM by immunoblot analysis", "type": "cell-based"}, "[8]": {"target": "Glutamate receptor ionotropic, kainate 3 (Rattus norvegicus) (UniProt P42264)", "sequence (P42264 whole entry)": "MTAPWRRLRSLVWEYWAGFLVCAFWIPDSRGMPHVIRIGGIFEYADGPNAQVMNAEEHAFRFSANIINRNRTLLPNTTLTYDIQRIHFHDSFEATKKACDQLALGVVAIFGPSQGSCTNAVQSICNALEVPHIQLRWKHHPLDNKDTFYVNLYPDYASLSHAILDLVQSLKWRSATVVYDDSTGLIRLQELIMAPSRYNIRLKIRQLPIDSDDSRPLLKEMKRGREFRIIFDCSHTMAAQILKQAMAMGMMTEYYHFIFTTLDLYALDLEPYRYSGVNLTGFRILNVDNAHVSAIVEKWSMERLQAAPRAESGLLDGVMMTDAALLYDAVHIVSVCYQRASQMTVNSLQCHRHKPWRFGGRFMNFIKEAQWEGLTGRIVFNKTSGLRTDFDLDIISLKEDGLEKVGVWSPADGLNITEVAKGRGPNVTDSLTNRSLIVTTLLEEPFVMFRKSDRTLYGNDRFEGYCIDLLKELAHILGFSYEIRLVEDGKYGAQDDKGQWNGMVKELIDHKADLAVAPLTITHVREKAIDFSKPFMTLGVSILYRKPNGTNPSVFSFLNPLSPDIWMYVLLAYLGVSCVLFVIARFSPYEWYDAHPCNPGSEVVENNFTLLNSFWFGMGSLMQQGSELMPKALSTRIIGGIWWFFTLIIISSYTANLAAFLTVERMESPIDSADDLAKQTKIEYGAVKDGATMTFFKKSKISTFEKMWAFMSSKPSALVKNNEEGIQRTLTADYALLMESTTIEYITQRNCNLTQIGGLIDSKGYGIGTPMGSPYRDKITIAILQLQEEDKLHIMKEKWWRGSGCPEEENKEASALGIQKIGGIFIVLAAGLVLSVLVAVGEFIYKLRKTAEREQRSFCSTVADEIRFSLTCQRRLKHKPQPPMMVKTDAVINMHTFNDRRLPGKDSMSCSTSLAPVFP", "experiment": "Displacement of [3H]-Kainate from wild type rat GluK3 receptor transfected in human HEK293 cells at 1 mM by immunoblot analysis", "type": "cell-based"}, "[9]": {"target": "Glutamate NMDA receptor; Grin1/Grin2c (Rattus norvegicus, UniProt P35439+Q00961)", "experiment": "Antagonist activity rat recombinant GluN1/GluN2C receptor expressed in Xenopus laevis oocytes assessed as inhibition of glutamate-induced response by two-electrode voltage-clamp electrophysiology assay", "type": "functional, cell-based, Oocyte", "conditions": "read-out: Ki(app)", "in_short": "(§3)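 Two-electrode voltage clamp of oocytes expressing rat GluN1a with the given GluN2 subunit, held at −60 mV in buffer of 116 mM NaCl, 2 mM KCl, 0.3 mM BaCl2, 5 mM HEPES, pH 7.4. Response is the steady plateau to bath-applied 10 μM L-glutamate plus 10 μM glycine. IC50 converted to apparent Ki via Ki = IC50/(1 + [agonist]/EC50). Means ± s.e.m.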"}, "Rattus norvegicus [10]": {"tested_on": "Rattus norvegicus", "experiment": "Antinociceptive activity in Wistar rat nerve injury model assessed as reversal of drop in mechanical withdrawal threshold at 30 mg/kg, ip administered before 1 hr on day 7 of injury relative to control", "type": "functional, organism-based", "set-up": "dose 30 mg/kg", "in_short": "as §1"}, "[11]": {"target": "Glutamate receptor ionotropic, kainate 3 (Rattus norvegicus) (UniProt P42264)", "experiment": "Displacement of [3H]-Kainate from wild type rat GluK3 receptor transfected in human HEK293 cells at 300 uM by immunoblot analysis", "type": "cell-based"}, "[12]": {"target": "Glutamate receptor ionotropic, kainate 3 (Rattus norvegicus) (UniProt P42264)", "experiment": "Displacement of [3H]-Kainate from wild type rat GluK3 receptor transfected in human HEK293 cells at 100 uM by immunoblot analysis", "type": "cell-based"}, "HEK293 [13]": {"tested_on": "HEK293", "experiment": "Displacement of [3H]-Kainate from […] rat GluK3 A660S mutant transfected in human HEK293 cells at 300 uM by immunoblot analysis", "type": "cell-based"}, "HEK293 [14]": {"tested_on": "HEK293", "experiment": "Displacement of [3H]-Kainate from rat GluK3 A660S mutant transfected in human HEK293 cells at 100 uM by immunoblot analysis", "type": "cell-based"}, "[15]": {"target": "Glutamate NMDA receptor; Grin1/Grin2b (Rattus norvegicus, UniProt P35439+Q00960)", "experiment": "Antagonist activity rat recombinant GluN1/GluN2B receptor expressed in Xenopus laevis oocytes assessed as inhibition of glutamate-induced response by two-electrode voltage-clamp electrophysiology assay", "type": "functional, cell-based, Oocyte", "conditions": "read-out: Ki(app)", "in_short": "as §3"}, "[16]": {"target": "Glutamate NMDA receptor; Grin1/Grin2a (Rattus norvegicus, UniProt P35439+Q00959)", "sequence (Q00959 whole entry, other chains not shown)": "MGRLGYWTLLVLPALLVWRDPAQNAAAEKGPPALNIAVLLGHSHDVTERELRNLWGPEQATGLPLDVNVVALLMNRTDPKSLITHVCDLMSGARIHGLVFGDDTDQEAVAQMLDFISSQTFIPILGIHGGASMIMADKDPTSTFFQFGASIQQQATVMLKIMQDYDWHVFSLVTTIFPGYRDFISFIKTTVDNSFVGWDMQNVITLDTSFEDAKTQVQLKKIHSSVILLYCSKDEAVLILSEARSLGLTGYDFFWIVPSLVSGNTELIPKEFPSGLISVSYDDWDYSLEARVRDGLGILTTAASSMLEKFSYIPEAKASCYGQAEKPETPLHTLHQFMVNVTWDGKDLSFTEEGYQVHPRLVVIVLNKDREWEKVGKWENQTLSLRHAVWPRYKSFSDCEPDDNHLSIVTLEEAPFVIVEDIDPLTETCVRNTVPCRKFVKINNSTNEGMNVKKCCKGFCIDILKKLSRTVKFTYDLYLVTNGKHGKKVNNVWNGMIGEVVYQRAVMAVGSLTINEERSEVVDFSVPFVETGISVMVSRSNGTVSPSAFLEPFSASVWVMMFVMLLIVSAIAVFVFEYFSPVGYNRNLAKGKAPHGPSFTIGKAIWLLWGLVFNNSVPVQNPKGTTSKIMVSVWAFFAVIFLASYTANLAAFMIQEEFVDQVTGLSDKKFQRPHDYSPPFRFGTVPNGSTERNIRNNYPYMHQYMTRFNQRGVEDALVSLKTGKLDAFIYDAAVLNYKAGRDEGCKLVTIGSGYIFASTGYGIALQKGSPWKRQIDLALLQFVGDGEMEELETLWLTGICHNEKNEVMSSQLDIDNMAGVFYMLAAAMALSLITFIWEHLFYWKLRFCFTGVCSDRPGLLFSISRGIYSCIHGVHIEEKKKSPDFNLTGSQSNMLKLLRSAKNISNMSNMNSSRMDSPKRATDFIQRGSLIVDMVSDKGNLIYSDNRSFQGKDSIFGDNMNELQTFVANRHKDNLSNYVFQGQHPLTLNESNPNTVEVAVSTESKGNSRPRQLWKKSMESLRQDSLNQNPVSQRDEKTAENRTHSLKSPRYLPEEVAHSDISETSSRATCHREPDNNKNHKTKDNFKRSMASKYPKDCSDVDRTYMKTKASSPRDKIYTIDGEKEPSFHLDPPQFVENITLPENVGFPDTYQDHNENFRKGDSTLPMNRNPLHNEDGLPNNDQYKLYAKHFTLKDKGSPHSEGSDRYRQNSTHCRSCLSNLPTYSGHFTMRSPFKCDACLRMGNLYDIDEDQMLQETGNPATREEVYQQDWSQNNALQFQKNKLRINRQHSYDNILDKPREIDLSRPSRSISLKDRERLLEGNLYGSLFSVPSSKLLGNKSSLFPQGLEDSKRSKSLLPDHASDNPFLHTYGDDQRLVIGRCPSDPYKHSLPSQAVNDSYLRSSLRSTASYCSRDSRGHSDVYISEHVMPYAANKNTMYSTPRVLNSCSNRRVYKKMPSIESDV", "experiment": "Antagonist activity at rat recombinant GluN1/GluN2A receptor expressed in Xenopus laevis oocytes assessed as inhibition of glutamate-induced response by two-electrode voltage-clamp electrophysiology assay", "type": "functional, cell-based, Oocyte", "conditions": "read-out: Ki(app)"}, "[17]": {"target": "Glutamate receptor ionotropic, kainate 2 (Homo sapiens, UniProt Q13002)", "sequence (Q13002 whole entry)": "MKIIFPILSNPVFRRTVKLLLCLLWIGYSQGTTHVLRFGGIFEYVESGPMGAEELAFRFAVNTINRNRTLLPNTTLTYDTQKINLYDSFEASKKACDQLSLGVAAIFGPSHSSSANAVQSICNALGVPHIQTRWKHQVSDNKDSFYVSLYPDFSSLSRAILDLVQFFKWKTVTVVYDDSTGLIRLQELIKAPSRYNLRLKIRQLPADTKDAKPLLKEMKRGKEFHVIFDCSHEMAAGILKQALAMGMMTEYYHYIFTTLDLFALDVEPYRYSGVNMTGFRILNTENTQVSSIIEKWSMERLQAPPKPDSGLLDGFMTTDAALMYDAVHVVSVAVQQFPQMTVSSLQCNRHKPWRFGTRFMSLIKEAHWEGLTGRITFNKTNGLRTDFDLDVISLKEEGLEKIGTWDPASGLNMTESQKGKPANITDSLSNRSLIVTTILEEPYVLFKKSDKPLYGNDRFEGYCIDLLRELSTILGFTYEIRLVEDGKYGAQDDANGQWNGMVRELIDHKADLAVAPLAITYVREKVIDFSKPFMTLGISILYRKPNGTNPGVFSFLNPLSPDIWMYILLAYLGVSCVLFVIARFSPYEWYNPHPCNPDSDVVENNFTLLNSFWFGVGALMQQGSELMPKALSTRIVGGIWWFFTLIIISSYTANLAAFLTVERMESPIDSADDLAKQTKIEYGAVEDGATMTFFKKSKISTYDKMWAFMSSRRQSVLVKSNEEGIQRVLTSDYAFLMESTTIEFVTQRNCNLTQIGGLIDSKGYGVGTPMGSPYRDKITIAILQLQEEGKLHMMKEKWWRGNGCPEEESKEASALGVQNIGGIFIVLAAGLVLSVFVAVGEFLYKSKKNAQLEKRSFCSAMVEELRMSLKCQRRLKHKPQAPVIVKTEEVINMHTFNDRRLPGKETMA", "experiment": "Antagonist activity at human recombinant GluK2 receptor expressed in human HEK293 cells assessed as inhibition of glutamate-stimulated calcium influx by fluorescence assay", "type": "functional, cell-based", "in_short": "as §2"}, "[18]": {"target": "Glutamate receptor ionotropic, kainate 3 (Homo sapiens, UniProt Q13003)", "sequence (Q13003 whole entry)": "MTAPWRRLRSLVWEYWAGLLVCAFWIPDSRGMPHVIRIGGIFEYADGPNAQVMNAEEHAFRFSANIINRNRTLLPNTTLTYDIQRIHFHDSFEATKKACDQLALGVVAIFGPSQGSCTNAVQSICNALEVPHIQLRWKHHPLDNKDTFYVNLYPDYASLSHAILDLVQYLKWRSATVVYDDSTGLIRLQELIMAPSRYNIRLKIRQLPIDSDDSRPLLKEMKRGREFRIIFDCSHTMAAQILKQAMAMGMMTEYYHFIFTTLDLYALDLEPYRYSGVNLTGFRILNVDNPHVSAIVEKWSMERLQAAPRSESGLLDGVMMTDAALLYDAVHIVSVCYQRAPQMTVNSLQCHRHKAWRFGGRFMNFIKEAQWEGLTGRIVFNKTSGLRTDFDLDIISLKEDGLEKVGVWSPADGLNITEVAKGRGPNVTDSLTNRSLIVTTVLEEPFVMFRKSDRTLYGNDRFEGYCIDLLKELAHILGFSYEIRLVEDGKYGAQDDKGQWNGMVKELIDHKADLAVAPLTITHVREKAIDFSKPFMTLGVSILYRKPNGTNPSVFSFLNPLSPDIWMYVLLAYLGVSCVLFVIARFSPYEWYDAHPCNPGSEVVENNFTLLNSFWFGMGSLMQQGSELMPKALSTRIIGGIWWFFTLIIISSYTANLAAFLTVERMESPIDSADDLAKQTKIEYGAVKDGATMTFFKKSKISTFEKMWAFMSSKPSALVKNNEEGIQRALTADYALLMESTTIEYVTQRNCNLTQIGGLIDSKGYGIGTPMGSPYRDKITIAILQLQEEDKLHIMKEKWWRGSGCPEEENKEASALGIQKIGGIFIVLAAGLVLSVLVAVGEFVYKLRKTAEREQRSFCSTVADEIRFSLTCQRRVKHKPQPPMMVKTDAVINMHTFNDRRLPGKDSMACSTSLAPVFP", "experiment": "Antagonist activity at human recombinant GluK3 receptor expressed in human HEK293 cells assessed as inhibition of glutamate-stimulated calcium influx by fluorescence assay", "type": "functional, cell-based"}}, "note": "Activity calls are given as the source filed them."}
{"smiles": "O=C(O)[C@H]1NCCN(C(=O)c2ccc3cc(I)c4ccccc4c3c2)[C@H]1C(=O)O", "note": "(relative stereo)", "values": [{"measurement": "Activity", "setting": "Rattus norvegicus [1]", "result": "Active"}, {"measurement": "Ki", "setting": "[2]", "result": 1000, "unit": "nM"}, {"measurement": "Ratio IC50", "setting": "Rattus norvegicus [3]", "result": "> 100"}, {"measurement": "Activity", "setting": "Rattus norvegicus [4]", "result": "inactive"}, {"measurement": "IC50", "setting": "[5]", "result": 650, "unit": "nM"}, {"measurement": "Kb", "setting": "[5]", "result": 4.8, "unit": "µM"}, {"measurement": "Activity", "setting": "Rattus norvegicus [6]", "result": "Active"}, {"measurement": "inhibition", "setting": "HEK293 [7]", "result": "Active"}, {"measurement": "inhibition", "setting": "[8]", "result": "Active"}, {"measurement": "Ki", "setting": "[9]", "result": 1900, "unit": "nM"}, {"measurement": "Activity", "setting": "Rattus norvegicus [10]", "result": "Active"}, {"measurement": "inhibition", "setting": "[11]", "result": "Active"}, {"measurement": "inhibition", "setting": "[12]", "result": "Active"}, {"measurement": "inhibition", "setting": "HEK293 [13]", "result": "Active"}, {"measurement": "inhibition", "setting": "HEK293 [14]", "result": "Active"}, {"measurement": "Ki", "setting": "[15]", "result": 3.8, "unit": "µM"}, {"measurement": "Ki", "setting": "[16]", "result": 7.4, "unit": "µM"}, {"measurement": "IC50", "setting": "[17]", "result": "> 100", "unit": "µM"}, {"measurement": "Kb", "setting": "[17]", "result": "> 100", "unit": "µM"}, {"measurement": "IC50", "setting": "[18]", "result": 81.3, "unit": "µM"}]}
